In data set [1] the target is T1, Peroxisome proliferator-activated receptor alpha (Homo sapiens, UniProt Q07869).
T1 sequence (Q07869 whole entry): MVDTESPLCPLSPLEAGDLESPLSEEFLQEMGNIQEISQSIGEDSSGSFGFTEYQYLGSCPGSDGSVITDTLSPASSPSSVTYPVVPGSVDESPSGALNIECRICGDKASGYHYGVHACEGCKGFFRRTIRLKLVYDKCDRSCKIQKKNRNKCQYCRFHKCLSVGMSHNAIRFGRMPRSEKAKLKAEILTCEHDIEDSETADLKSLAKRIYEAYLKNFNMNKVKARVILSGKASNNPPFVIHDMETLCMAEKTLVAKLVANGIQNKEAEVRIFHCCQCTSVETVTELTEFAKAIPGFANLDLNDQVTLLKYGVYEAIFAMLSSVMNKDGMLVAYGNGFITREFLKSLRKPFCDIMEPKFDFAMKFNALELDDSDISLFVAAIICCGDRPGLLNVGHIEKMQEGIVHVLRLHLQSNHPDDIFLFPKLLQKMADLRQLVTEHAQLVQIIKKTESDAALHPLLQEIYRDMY
Description: Partial agonist activity at Gal4-fused PPARalpha LBD (unknown origin) expressed in HEK293T cells after 14 to 16 hrs by dual-Glo luciferase assay. The data set is classed as cell-based. Summed up:
(§1)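 Gal4 hybrid reporter assay in transiently transfected HEK293T cells. Constructs fuse the yeast Gal4 DNA-binding domain to the human receptor LBD. Firefly luciferase is the reporter. Constitutive renilla luciferase monitors transfection efficiency and toxicity. EC50 and maximal relative activation are reported as mean±S.E.M., n≥3.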

In data set [2] the target is T2, Peroxisome proliferator-activated receptor alpha (Homo sapiens) (UniProt Q07869).
T2 sequence (whole entry): T1 sequence (Q07869 whole entry)
Nature of the data set: Partial agonist activity at Gal4-fused PPARalpha LBD (unknown origin) expressed in HEK293T cells after 14 to 16 hrs by dual-Glo luciferase assay relative to GW7647. Type of data set: cell-based. A digest of the protocol: as §1

In data set [3] the target is T3, Peroxisome proliferator-activated receptor delta (Homo sapiens) (UniProt Q03181).
T3 sequence (whole entry): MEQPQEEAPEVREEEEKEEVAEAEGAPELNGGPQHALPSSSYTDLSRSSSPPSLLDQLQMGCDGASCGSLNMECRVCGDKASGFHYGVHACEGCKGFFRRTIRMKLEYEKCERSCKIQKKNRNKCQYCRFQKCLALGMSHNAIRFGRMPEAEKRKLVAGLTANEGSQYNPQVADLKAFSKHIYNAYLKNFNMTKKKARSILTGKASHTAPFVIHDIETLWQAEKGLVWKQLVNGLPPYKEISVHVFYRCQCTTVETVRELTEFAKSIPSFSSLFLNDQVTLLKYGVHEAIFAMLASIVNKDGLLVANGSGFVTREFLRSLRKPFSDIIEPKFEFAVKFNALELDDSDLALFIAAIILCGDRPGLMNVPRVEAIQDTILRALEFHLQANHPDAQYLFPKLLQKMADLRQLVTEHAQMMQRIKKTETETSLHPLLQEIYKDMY
Description: Partial agonist activity at Gal4-fused PPARdelta LBD (unknown origin) expressed in HEK293T cells after 14 to 16 hrs by dual-Glo luciferase assay relative to L165041. Type of data set: cell-based. Summed up: as §1

Data set [4] concerns the target Retinoic acid receptor (Homo sapiens) (UniProt P13631+P10826+P10276). Nature of the data set: Agonist activity at RAR (unknown origin) at 10 uM. Type of data set: protein assay.
Data set [5] deals with T4, Peroxisome proliferator-activated receptor gamma (Homo sapiens, UniProt P37231).
T4 sequence (P37231 whole entry): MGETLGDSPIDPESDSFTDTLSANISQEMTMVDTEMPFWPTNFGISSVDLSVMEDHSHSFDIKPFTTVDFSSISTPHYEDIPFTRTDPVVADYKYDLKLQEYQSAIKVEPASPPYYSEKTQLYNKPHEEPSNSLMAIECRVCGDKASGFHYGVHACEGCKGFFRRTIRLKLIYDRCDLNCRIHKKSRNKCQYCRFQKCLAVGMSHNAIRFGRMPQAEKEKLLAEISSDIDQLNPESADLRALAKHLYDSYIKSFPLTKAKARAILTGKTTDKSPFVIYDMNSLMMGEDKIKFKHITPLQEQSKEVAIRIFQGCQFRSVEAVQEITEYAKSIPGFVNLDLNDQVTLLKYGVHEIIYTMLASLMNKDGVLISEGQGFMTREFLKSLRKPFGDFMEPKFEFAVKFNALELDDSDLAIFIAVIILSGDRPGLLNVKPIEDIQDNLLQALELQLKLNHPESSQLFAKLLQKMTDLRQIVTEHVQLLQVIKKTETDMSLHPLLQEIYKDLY
Nature of the data set: Partial agonist activity at recombinant N-terminal GFP-fused PPARgamma LBD (unknown origin) assessed as increase in biotinylated-SRC1 peptide recruitment measured after 2 hrs by HTRF assay. A general note: In TR-FRET formats the signal depends on donor and acceptor labels being close together.

The subject of data set [6] is NHDF. Description: Induction of adipogenesis in NHDF assessed as reduction in fibroblast differentiation into matured adipocytes at 0.2 to 20 uM administered on day 3 of differentiation 1 and day 5 of differentiation 2 followed by media refreshment at 2 days interval up to 13 days and measured on day 14 by Oil red O staining based light microscopic analysis. The data set is classed as cell-based. As to conditions: human. A digest of the protocol:
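Primary human fibroblasts (NHDF) were differentiated to mature adipocytes and treated with ligand or DMSO; the test compound was used at 0.2, 2 and 20 µM and the reference at 2 µM. Lipid accumulation was read by Oil Red O staining, with four replicates.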

Structures are written as SMILES. The source made the active and inactive calls. The calls are words filed in the database; no cut-off is given here.

By EC50 is commonly meant the midpoint of the concentration-response curve.

Sequence of Retinoic acid receptor (Homo sapiens) (P10276 whole entry, looked up): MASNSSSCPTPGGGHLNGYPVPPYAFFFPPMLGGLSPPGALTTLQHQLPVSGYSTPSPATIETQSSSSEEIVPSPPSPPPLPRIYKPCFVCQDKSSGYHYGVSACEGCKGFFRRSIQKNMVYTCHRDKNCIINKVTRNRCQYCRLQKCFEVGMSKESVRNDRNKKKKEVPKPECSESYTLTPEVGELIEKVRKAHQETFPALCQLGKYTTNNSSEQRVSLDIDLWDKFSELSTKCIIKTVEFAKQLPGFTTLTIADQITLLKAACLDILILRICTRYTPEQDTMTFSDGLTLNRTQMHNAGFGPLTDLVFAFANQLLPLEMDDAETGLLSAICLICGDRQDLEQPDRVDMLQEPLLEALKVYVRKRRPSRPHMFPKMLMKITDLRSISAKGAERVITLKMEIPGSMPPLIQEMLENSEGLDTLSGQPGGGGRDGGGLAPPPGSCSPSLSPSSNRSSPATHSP
Sequence of Retinoic acid receptor (Homo sapiens) (P10826 whole entry, looked up): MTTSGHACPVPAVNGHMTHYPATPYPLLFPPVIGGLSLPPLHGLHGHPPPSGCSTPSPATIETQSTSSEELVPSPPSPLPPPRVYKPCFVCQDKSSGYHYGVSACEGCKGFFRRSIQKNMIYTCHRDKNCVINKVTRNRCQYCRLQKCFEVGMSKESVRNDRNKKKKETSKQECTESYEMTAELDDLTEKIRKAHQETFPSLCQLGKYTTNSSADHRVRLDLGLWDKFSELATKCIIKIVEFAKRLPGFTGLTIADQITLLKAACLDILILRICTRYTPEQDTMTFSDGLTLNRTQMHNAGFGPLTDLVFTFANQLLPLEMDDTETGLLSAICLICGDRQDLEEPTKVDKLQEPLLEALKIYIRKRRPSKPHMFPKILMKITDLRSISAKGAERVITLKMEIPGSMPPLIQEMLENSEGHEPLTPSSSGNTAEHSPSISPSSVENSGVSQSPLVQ
Sequence of Retinoic acid receptor (Homo sapiens) (P13631 whole entry, looked up): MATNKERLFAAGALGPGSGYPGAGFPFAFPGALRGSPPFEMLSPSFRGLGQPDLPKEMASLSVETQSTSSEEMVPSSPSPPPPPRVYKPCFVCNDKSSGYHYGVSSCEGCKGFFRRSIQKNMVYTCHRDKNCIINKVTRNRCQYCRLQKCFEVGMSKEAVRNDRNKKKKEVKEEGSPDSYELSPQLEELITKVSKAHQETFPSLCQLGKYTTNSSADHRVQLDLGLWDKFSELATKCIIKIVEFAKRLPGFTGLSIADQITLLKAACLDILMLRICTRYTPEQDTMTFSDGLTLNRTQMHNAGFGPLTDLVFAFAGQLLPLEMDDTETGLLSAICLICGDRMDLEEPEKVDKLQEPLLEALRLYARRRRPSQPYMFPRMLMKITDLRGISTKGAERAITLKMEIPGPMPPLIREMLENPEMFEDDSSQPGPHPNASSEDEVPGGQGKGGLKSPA

Take `CCCCCCC(Sc1nc2ccc(NS(=O)(=O)c3ccc(Cl)cc3Cl)cc2s1)C(=O)O` (stereo unspecified): the EC50 in data set [1] came out at 0.5 µM; in data set [5], 0.107 µM. In addition, the figures for the max activation in data set [2] and in data set [3] were 29% and 12%, respectively. Further, the result in data set [4] was inactive. Besides, the Activity entry in data set [6] is “Non-Toxic”.

Source of the values: ChEMBL document CHEMBL4354876, “A Selective Modulator of Peroxisome Proliferator-Activated Receptor γ with an Unprecedented Binding Mode” (J Med Chem, 2020).
